These results are taken from ChEMBL document CHEMBL1136746 (2003).

Structures are written as SMILES. pIC50: −log10 of the molar value. Values joined by “and” are separate entries in the source; they are usually repeats but may differ in a detail not shown here. Equal values may be shown once. Active and inactive are the calls of the source. The rule behind the calls is not given here.

For experiment [1], the system named is Caco-2. Kind of experiment: Apparent Permeability through Caco-2 cell monolayers (n = 4). The experiment is classed as functional, cell-based. To be noted: Homo sapiens. In short, it runs like this:
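Caco-2 cells seeded on polycarbonate inserts (0.45 µm pore, 6.5 mm) and grown 21 days to differentiate; TEER >400 Ω/cm² before and after. ³H-acetylated peptide or [¹⁴C]mannitol (200 µM) added apically in HBSS/25 mM HEPES pH 7.4, 37 °C, shaken 400 rpm. Receiver chamber swapped at 30, 90, 150 min; scintillation counting. Papp averaged over four replicates.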
In general terms: Passage across Caco-2 layers is used to estimate intestinal permeability.

Experiment [2] is filed under the species Rattus norvegicus. Kind of experiment: Reduction in the amplitude of the nACh-activated current in rat parasympathetic ganglia at a concentration of 22 nM to that of control response (n =2). The class given is functional. Set-up: scale not given: the % may be the effect or the level left.
The species entered for experiment [3] is Rattus norvegicus. Kind of experiment: Reduction in the nACh-activated current in rat parasympathetic ganglia at a concentration of 4.5 nM to that of control response (n =3). The experiment is classed as functional. Set-up: scale not given: the % may be the effect or the level left.
The species entered for experiment [4] is Rattus norvegicus. Kind of experiment: Percent Hemolysis observed in rat red blood cells when Treated with 1 mM concentration. The class given is functional.
The species named for experiment [5] is Rattus norvegicus. Kind of experiment: Percent Hemolysis observed in rat red blood cells when Treated with 2 mM concentration. The class given is functional.
The species entered for experiment [6] is Rattus norvegicus. Kind of experiment: Percent Hemolysis observed in rat red blood cells when Treated with 5 mM concentration. The experiment is classed as functional.
The species named for experiment [7] is Rattus norvegicus. Kind of experiment: Reduction in the amplitude of the nACh-activated current in rat parasympathetic ganglia. The experiment is classed as functional, organism-based.
The species named for experiment [8] is Rattus norvegicus. Briefly: Reduction in the amplitude of the nACh-activated current in rat parasympathetic ganglia at a concentration of 22 nM to that of control response (n =4). The class given is functional. Set-up: scale not given: the % may be the effect or the level left.
The species entered for experiment [9] is Rattus norvegicus. Briefly: Reduction in the amplitude of the nACh-activated current in rat parasympathetic ganglia at a concentration of 222 nM to that of control response (n =3). The class given is functional. Set-up: scale not given: the % may be the effect or the level left.
The species named for experiment [10] is Rattus norvegicus. Briefly: Reduction in the amplitude of the nACh-activated current in rat parasympathetic ganglia at 10 uM (n = 3); No effect. The class given is functional, organism-based. In short, it runs like this:
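Perforated-patch whole-cell recording with 240 µg/mL amphotericin B in the pipette (K₂SO₄/KCl/MgSO₄/HEPES, pH 7.2). Bath: NaCl/KCl/CaCl₂/MgCl₂/glucose/HEPES. ACh 500 µM plus atropine 100 nM applied 2 s by piezo. Peptide is present in pipette and perfusate. Current is expressed as % of control, mean ± SEM.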

By Papp is commonly meant the rate of passage across a membrane or cell layer, normalised by area and donor concentration. Broadly, the pIC50 is −log10 of the IC50, conventionally taken in molar units. As to `CC(C)C[C@@H]1NC(=O)[C@H](CC(N)=O)NC(=O)[C@H](CO)NC(=O)[C@H](Cc2c[nH]cn2)NC(=O)[C@H](CCC(=O)O)NC(=O)[C@H](CC(C)C)NC(=O)[C@H](Cc2c[nH]cn2)NC(=O)[C@@H]2CSSC[C@H](NC(=O)CN)C(=O)N[C@@H](CSSC[C@@H](C(=O)O)NC1=O)C(=O)N[C@@H](CO)C(=O)N[C@@H](CC(N)=O)C(=O)N1CCC[C@H]1C(=O)N[C@@H](C(C)C)C(=O)N2`, the Papp in [1] was 20.5 10e-6 cm s-1. In addition, the Control in experiment [2] was 57% and 41%; in experiment [3] it was 90%. In addition, the Hemolysis in experiment [4] was determined as 0.53%; in experiment [5] it was 0.83%; in experiment [6], 1.35%. For the same compound, the pIC50 in experiment [7] was 8.00.
For `CCCCCCCCCCC(NCC(=O)N[C@H]1CSSC[C@@H]2NC(=O)[C@H](C(C)C)NC(=O)[C@@H]3CCCN3C(=O)[C@H](CC(N)=O)NC(=O)[C@H](CO)NC(=O)[C@H](CSSC[C@@H](C(=O)O)NC(=O)[C@H](CC(C)C)NC(=O)[C@H](CC(N)=O)NC(=O)[C@H](CO)NC(=O)[C@H](Cc3c[nH]cn3)NC(=O)[C@H](CCC(=O)O)NC(=O)[C@H](CC(C)C)NC(=O)[C@H](Cc3c[nH]cn3)NC2=O)NC1=O)C(=O)O` (stereo partly specified), the Papp in experiment [1] was 4.97 10e-6 cm s-1. For the same compound, the Control in [8] came out at 57%; in experiment [9] it was 47%; in experiment [3], 92%. In addition, the Hemolysis worked out at 1.04% in experiment [4], 0.45% in [5] and 0.83% in experiment [6]. The same compound showed a pIC50 in experiment [7] of 7.89.
With `CCCCCCCCCCC1C(=O)[C@H](CC(N)=O)NC(=O)[C@H](CO)NC(=O)[C@@H]2CSSC[C@@H](C(=O)O)NC(=O)[C@H](CC(C)C)NC(=O)[C@H](CC(N)=O)NC(=O)[C@H](CO)NC(=O)[C@H](Cc3c[nH]cn3)NC(=O)[C@H](CCC(=O)O)NC(=O)[C@H](CC(C)C)NC(=O)[C@H](Cc3c[nH]cn3)NC(=O)[C@H](CSSC[C@H](NC(=O)CN)C(=O)N2)NC(=O)[C@H](C(C)C)NC(=O)[C@@H]2CCCN12` (stereo partly specified), in [10], the Reduction result is “inactive”.
